We go through 14 compounds from ChEMBL document CHEMBL1153438, “Synthesis and biological evaluation of novel conjugates of podophyllotoxin and 5-FU as antineoplastic agents” (Bioorg Med Chem, 2009).

Calls of active or inactive are those of the source. The calls are words filed in the database; no cut-off is given here.

One series has as its system AGS. The experiment in a line: Cytotoxicity against human AGS cells after 72 hrs by SRB method. Format: functional, cell-based. In short, it runs like this: (§1)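 SRB assay in AGS and A549 solid tumour cells. Cells were seeded at 6000–10,000 per well, then exposed in triplicate to a concentration gradient for 72 h at 37 °C. IC50 was read from the dose–response curve as the average of triplicates.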

Another series concerns HL-60. The experiment in a line: Cytotoxicity against human HL60 cells after 48 hrs by MTT assay. As to conditions: HL-60, 48 h. The series is classed as functional, cell-based. The essentials: (§2)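 MTT assay in HL-60 and K562 leukemia cells. Cells were seeded at 6000–10,000 per well, then treated in triplicate with a concentration gradient for 48 h at 37 °C. IC50 was taken from the dose–response curve as the average of triplicates.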

In another series the test system is A549. Kind of series: Cytotoxicity against human A549 cells after 72 hrs by SRB method. The series is classed as functional, cell-based. As to conditions: A549, 72 h. The essentials:
as §1

A short description of series [1]: Octanol-water partition coefficient, log P of the compound. The series is classed as physicochemical. The essentials: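 Octanol–water partition coefficient; each reported P is the average of three measurements.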
A further series has as its system K562. The experiment in a line: Cytotoxicity against human K562 cells after 48 hrs by MTT assay. As to conditions: K562, 48 h. The series is classed as functional, cell-based. The essentials: as §2
Series [2] relates to Plasma. The experiment in a line: Metabolic stability in mouse plasma at 1 ug/ml after 2 hrs. The series is classed as ADME, cell-free. The essentials:
(§3)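 Compound (100 µg/mL stock in acetonitrile, 1.0 mL) was added to 4.0 mL preincubated human plasma, mouse plasma or pH 7.4 phosphate buffer and held at 37 °C. Protein was precipitated with cold acetonitrile and the sample centrifuged. Supernatant was analysed by C18 HPLC with CH3CN/H2O 45:55 at 1.0 mL/min.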

Series [3] deals with Plasma. The experiment in a line: Metabolic stability in human plasma at 1 ug/ml within 24 hrs. Format: ADME, cell-free. The essentials: as §3
The test system of another series is Calf thymus DNA. The experiment in a line: Binding affinity to calf thymus DNA after 24 hrs by circular dichroism. Format: nucleic-acid assay. To be noted: Bos taurus. The essentials: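 CT DNA dissolved and annealed in 10 mM PBS pH 7.2, then mixed with compound at 0, 10, 20 or 50 µg/mL. Mixtures were incubated 24 h at 37 °C in the dark. CD spectra were recorded from 200–320 nm in 1 cm quartz cells, with compound-only solutions in PBS as blanks.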

Series [4] can be described thus: Stability at pH 7.4 PBS at 1 ug/ml after 8 hrs. As to conditions: buffer, pH 7.4, 8 h. The series is classed as physicochemical. In short, it runs like this:
as §3

Series [5] can be described thus: Stability at pH 7.4 PBS at 1 ug/ml within 8 hrs. The series is classed as physicochemical. As to conditions: buffer, pH 7.4, 8 h. The essentials:
as §3

In the case of `COc1cc([C@@H]2c3cc4c(cc3[C@@H](N[C@@H](CC(C)C)C(=O)OCCCn3cc(F)c(=O)[nH]c3=O)[C@H]3COC(=O)[C@H]23)OCO4)cc(OC)c1O`, the IC50 was determined as 59.2 µM in the series with AGS, 0.13 µM in the series on HL-60, 0.01 µM in the series on A549 and 9.5 µM in the series with K562. The logP in [1] came to 0.33.

With `COc1cc([C@@H]2c3cc4c(cc3[C@@H](N[C@@H](CC(C)C)C(=O)OCCCCCn3cc(F)c(=O)[nH]c3=O)[C@H]3COC(=O)[C@H]23)OCO4)cc(OC)c1O`, the IC50 in the series on AGS turned out to be 23.5 µM; with HL-60 it was 0.31 µM; in the series on A549 it was 0.53 µM; in the series with K562, 6 µM. In addition, in series [1], the logP is 0.51.

Take `COc1cc([C@@H]2c3cc4c(cc3[C@@H](N[C@@H](C)C(=O)OCCCn3cc(F)c(=O)[nH]c3=O)[C@H]3COC(=O)[C@H]23)OCO4)cc(OC)c1O`: the IC50 with AGS came out at 40.4 µM; with HL-60, 22.3 µM; in the series on A549, 2.59 µM; with K562, 19.5 µM. Besides, the logP in [1] was -0.07.

Take `COc1cc([C@@H]2c3cc4c(cc3[C@@H](N[C@@H](Cc3ccccc3)C(=O)OCCCCn3cc(F)c(=O)[nH]c3=O)[C@H]3COC(=O)[C@H]23)OCO4)cc(OC)c1O`: the IC50 with AGS is 23.7 µM; in the series with HL-60 it was 0.42 µM; in the series with A549, 0.3 µM; with K562, 9.2 µM. For the same compound, in series [1], the logP stood at 0.43.

Regarding `COc1cc([C@@H]2c3cc4c(cc3[C@@H](N[C@@H](CC(C)C)C(=O)OCCCCn3cc(F)c(=O)[nH]c3=O)[C@H]3COC(=O)[C@H]23)OCO4)cc(OC)c1O`, the IC50 is 34.5 µM with AGS, 0.73 µM in the series with HL-60, below 0.01 µM in the series on A549 and 5.3 µM in the series on K562. Moreover, the logP in series [1] was determined as 0.35.

On to `CC[C@H](C)[C@H](N[C@@H]1c2cc3c(cc2[C@@H](c2cc(OC)c(O)c(OC)c2)[C@H]2C(=O)OC[C@@H]21)OCO3)C(=O)OCCCn1cc(F)c(=O)[nH]c1=O`, for which the IC50 turned out to be 56.2 µM in the series with AGS, 0.24 µM with HL-60, 0.18 µM in the series on A549 and 5.1 µM in the series on K562. The compound further showed a logP in series [1] of 0.59.

For `COc1cc([C@@H]2c3cc4c(cc3[C@@H](N[C@@H](Cc3ccccc3)C(=O)OCCCCCn3cc(F)c(=O)[nH]c3=O)[C@H]3COC(=O)[C@H]23)OCO4)cc(OC)c1O`, the IC50 was 38.8 µM with AGS, 0.04 µM in the series with HL-60, below 0.01 µM in the series with A549 and 13.2 µM in the series on K562. The Stability result in the series with Plasma [2] is reported as “Unstable”; in the series on Plasma [3], “Stable”; in series [4] it was “Unstable”; in [5] it was “Stable”. This compound also came in with a logP in series [1] of 0.29. Moreover, the result with Calf thymus DNA was Active.

Take `COc1cc([C@@H]2c3cc4c(cc3[C@@H](N[C@@H](Cc3ccc(O)cc3)C(=O)OCCCn3cc(F)c(=O)[nH]c3=O)[C@H]3COC(=O)[C@H]23)OCO4)cc(OC)c1O`: the IC50 in the series on AGS came out at 115 µM; with HL-60, 26.6 µM; in the series on A549, 21.7 µM; with K562, 28.6 µM. The logP in series [1] was 0.07.

With `COc1cc([C@@H]2c3cc4c(cc3[C@@H](N[C@H](C(=O)OCCCn3cc(F)c(=O)[nH]c3=O)C(C)C)[C@H]3COC(=O)[C@H]23)OCO4)cc(OC)c1O`, the IC50 stood at 62.5 µM in the series with AGS, 5.8 µM in the series on HL-60, 1.92 µM in the series on A549 and 13.5 µM with K562. Moreover, in [1], the logP turned out to be 0.34.

Take `O=c1[nH]cc(F)c(=O)[nH]1` [FLUOROURACIL]: the IC50 in the series with AGS and in the series on K562 was above 100 µM throughout.

Regarding `COc1cc([C@@H]2c3cc4c(cc3[C@H](O)[C@H]3COC(=O)[C@H]23)OCO4)cc(OC)c1OC` [PODOFILOX], the IC50 with AGS is 50.8 µM; in the series with HL-60, 2.75 µM; with A549 it was 7.38 µM; with K562, above 100 µM. Moreover, the logP in series [1] was 0.69.

Turning to `COc1cc([C@@H]2c3cc4c(cc3[C@@H](N[C@@H](Cc3ccccc3)C(=O)OCCCn3cc(F)c(=O)[nH]c3=O)[C@H]3COC(=O)[C@H]23)OCO4)cc(OC)c1O`, the 50% inhibitory concentration (IC50) in the series on AGS is 23.6 µM; in the series with HL-60, 0.31 µM; with A549 it was 0.48 µM; in the series with K562 it was 5.8 µM. In series [1], this compound came in with a logP of 0.65.

On to `COc1cc([C@@H]2c3cc4c(cc3[C@@H](N[C@H](C(=O)OCCCn3cc(F)c(=O)[nH]c3=O)[C@@H](C)O)[C@H]3COC(=O)[C@H]23)OCO4)cc(OC)c1O`, for which the IC50 was 141 µM in the series on AGS, 23.2 µM with HL-60, 6.95 µM in the series with A549 and 30.8 µM in the series with K562. In series [1], this compound yielded a logP of -0.12.

Regarding `COc1cc([C@@H]2c3cc4c(cc3[C@@H](N[C@@H](CCSC)C(=O)OCCCn3cc(F)c(=O)[nH]c3=O)[C@H]3COC(=O)[C@H]23)OCO4)cc(OC)c1O`, the IC50 in the series on AGS came to 24.8 µM; in the series on HL-60 it was 0.99 µM; with A549, 0.29 µM; in the series on K562 it was 8.8 µM. Besides, in series [1], the logP is 0.23.
